Series [1] is described as follows: Cytotoxicity against African green monkey Vero cells assessed as reduction in cell viability incubated for 72 hrs by alamar blue staining based fluorescence microplate reader analysis. It counts as toxicity. Particulars: African green monkey (Chlorocebus sabaeus). Put shortly:
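Vero cell cytotoxicity was read out by Alamar Blue (MABA) and expressed as IC50. Other details follow earlier reports.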

Series [2] addresses Voltage-gated inwardly rectifying potassium channel KCNH2 (Homo sapiens, UniProt Q12809). Briefly: Inhibition of human ERG at 10 uM by patch-clamp electrophysiology assay. It counts as toxicity. Put shortly: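 hERG K+ channel current was measured by manual patch-clamp electrophysiology with the test compound at 10 μM. […] The inhibition rate is the average of three individual measurements.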

Series [3] can be described thus: Metabolic stability in human liver microsomes assessed as parent compound remaining and mesured after 60 mins in absence of NADPH. It is filed as ADME, Microsome. Particulars: 1 h.
Series [4] can be described thus: Metabolic stability in human liver microsomes assessed as intrinsic clearance and mesured upto 60 mins in presence of NADPH. The conditions noted are these: 1 h. It is filed as ADME, Microsome.
Series [5] in a line: Metabolic stability in human liver microsomes assessed as half life and mesured upto 60 mins in presence of NADPH. Particulars: 1 h. It counts as ADME, Microsome. Put shortly: (§1)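 Compounds were incubated with human liver microsomes for 60 min, with or without NADPH cofactor. Substrate concentration after 60 min was normalized to the time-zero concentration to give % remaining. Half-life was derived from the incubations, and intrinsic clearance was calculated as CLint(mic) = 0.693/half-life/mg microsomal protein per mL.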

A short description of series [6]: Metabolic stability in human liver microsomes assessed as parent compound remaining and mesured after 60 mins in presence of NADPH. It is filed as ADME, Microsome. Particulars: read-out: Stability. Put shortly: as §1
The subject of series [7] is Mycobacterium tuberculosis. Briefly: Antimycobacterial activity against drug susceptible Mycobacterium tuberculosis V4207 assessed as bacterial growth inhibition incubated for 7 to 14 days by MABA assay. It is filed as functional. Particulars: time 7-14 day.
The mark [8] stands for this setting: Mycobacterium tuberculosis, V4207, read-out: MIC90.

Values after ≈ are worked out from the molar mass of the structure shown.

Sequence of Voltage-gated inwardly rectifying potassium channel KCNH2 (Q12809 whole entry): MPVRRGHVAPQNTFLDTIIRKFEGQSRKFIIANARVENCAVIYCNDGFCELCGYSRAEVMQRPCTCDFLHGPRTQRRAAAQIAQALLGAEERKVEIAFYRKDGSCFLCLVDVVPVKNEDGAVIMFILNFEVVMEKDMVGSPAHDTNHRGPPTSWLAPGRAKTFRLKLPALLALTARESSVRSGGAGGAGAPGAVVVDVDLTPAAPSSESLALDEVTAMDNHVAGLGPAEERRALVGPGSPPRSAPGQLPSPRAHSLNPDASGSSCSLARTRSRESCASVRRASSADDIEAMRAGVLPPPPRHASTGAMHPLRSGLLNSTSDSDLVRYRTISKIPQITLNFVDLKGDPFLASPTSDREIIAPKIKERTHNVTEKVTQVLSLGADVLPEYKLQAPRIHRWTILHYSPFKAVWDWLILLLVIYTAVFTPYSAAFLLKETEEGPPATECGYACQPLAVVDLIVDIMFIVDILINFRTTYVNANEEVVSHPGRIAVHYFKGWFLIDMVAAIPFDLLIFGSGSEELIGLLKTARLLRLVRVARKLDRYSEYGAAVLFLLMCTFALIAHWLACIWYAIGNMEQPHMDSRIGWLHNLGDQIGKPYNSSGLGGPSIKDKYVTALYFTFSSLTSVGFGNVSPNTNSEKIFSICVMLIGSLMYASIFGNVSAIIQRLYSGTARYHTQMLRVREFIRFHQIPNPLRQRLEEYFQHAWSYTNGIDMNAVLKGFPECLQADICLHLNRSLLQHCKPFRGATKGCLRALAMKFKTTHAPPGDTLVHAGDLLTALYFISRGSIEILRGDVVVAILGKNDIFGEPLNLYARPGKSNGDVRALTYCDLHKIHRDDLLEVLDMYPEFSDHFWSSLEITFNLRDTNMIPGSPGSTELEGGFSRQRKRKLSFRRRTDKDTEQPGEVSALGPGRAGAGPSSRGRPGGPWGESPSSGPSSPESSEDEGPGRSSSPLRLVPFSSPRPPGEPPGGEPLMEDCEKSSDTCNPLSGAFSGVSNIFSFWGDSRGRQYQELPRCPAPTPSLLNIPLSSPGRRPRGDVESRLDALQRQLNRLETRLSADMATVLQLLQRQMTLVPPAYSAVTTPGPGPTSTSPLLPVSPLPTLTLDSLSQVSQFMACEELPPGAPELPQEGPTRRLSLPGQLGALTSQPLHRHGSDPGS

Consider `CC(C)c1ccc(-c2cncc(CN3CC[Si](C)(C)CC3)c2)cc1`, for which the IC50 at 72 h in series [1] is no less than 32 µg/mL. On the same count and under the same terms, in the case of `CC(C)c1ccc(-c2ccnc(CN3CCC4(CC3)OCCCO4)c2)cc1` it was no less than 32 µg/mL. Still for that read-out and setting: in the case of `CC(C)c1ccc(-c2ccnc(CNC3CCCCCCC3)c2)cc1` it was 16 µg/mL (≈ 47.5 µM).

Consider `c1ccc(-c2ccc(-c3ccnc(CN4CCC5(CCCCC5)CC4)c3)cc2)cc1`, for which, in series [1], the IC50 at 72 h was no less than 32 µg/mL. As for `C[Si]1(C)CCN(Cc2cc(-c3ccc(C4CCCCC4)cc3)ccn2)CC1`, in series [1], the IC50 at 72 h is no less than 32 µg/mL. Turning to `c1ccc(-c2ccc(-c3ccnc(CN4CCC5(CCCC5)CC4)c3)cc2)cc1`, the “inhibition (INH)” value in series [2] worked out at 52.7%. For the same molecule, the Stability entry in series [3] is on record as “Stable”. In addition, the CLH in series [4] turned out to be 28 µL/min/mg. The t1/2 in series [5] amounted to 49.5 min. For the same molecule, in series [6], the remaining at 1 h amounted to 43.1%. Further, the IC50 at 72 h in series [1] amounted to 16 µg/mL (≈ 41.8 µM). On to `CC(C)Cc1ccc(-c2ccnc(CN3CC[Si](C)(C)CC3)c2)cc1`, for which, in series [1], the IC50 at 72 h is no less than 32 µg/mL. Consider `c1cc(-c2ccc(-c3ccoc3)cc2)cc(CN2CCC3(CCCC3)CC2)n1`, for which the Stability entry in series [3] is reported as “Stable”. In addition, in series [4], the CLH came out at 758 µL/min/mg. In series [5], the t1/2 is on record as 1.8 min. The remaining at 1 h in series [6] is 0.2%.

Take `CC(C)Cc1ccc(-c2ccnc(CN3CCC(C)CC3)c2)cc1`: the IC50 at 72 h in series [1] was no less than 32 µg/mL. Regarding `CC(C)c1ccc(-c2ccnc(CNC3CCCCCC3)c2)cc1`, the IC50 at 72 h in series [1] amounted to 16 µg/mL (≈ 49.6 µM). The same measure, in the same setting: in the case of `CC(C)c1ccc(-c2ccnc(CNC34CC5CC(CC(C5)C3)C4)c2)cc1` it was 16 µg/mL (≈ 44.4 µM). As for `CC(C)(C)c1ccc(-c2ccnc(CN3CC[Si](C)(C)CC3)c2)cc1`, in series [1], the IC50 at 72 h amounted to 16 µg/mL (≈ 45.4 µM). On the same count and under the same terms, with `Cc1ccc(-c2ccc(-c3ccnc(CN4CCC5(CCCC5)CC4)c3)cc2)cc1` the figure was no less than 32 µg/mL.

`CC(C)c1ccc(-c2ccnc(CN3CCC4(CCCC4)CC3)c2)cc1`: the Stability result in series [3] was “Stable”. Further, in series [4], the CLH was determined as 122.9 µL/min/mg. Also, the t1/2 in series [5] came to 11.3 min. In addition, the remaining at 1 h in series [6] was 1.5%. `Clc1ccc(-c2ccc(-c3ccnc(CN4CCC5(CCCC5)CC4)c3)cc2)cc1`: in series [1], the IC50 at 72 h is no less than 32 µg/mL. With `CC(C)c1ccc(-c2nc(CN3CC[Si](C)(C)CC3)co2)cc1`, the IC50 at 72 h in series [1] was no less than 32 µg/mL.

On to `CC(C)c1ccc(-c2ccnc(CNC3C4CC5CC(C4)CC3C5)c2)cc1` (stereo not drawn), for which the IC50 at 72 h in series [1] is no less than 32 µg/mL.

With `CC(C)c1ccc(-c2ccnc(CN3CC[Si](C)(C)CC3)c2)cc1`, the IC50 at 72 h in series [1] was no less than 32 µg/mL. On the same count and under the same terms, in the case of `C[Si]1(C)CCN(Cc2cc(-c3ccc(-c4ccccc4)cc3)ccn2)CC1` it was no less than 32 µg/mL. In the case of `O=C(O)Cc1ccccc1Nc1c(Cl)cccc1Cl` [DICLOFENAC], the Stability result in series [3] was “Stable”. Take `NNC(=O)c1ccncc1` [ISONIAZID]: the MIC90 in series [7] is 0.04 µg/mL (≈ 0.292 µM).

For `NC[C@H]1O[C@H](O[C@H]2[C@H](O)[C@@H](O[C@H]3O[C@H](CO)[C@@H](O)[C@H](N)[C@H]3O)[C@H](N)C[C@@H]2N)[C@H](O)[C@@H](O)[C@@H]1O` [KANAMYCIN], the MIC90 in series [7] (setting [8]) was 2 µg/mL (≈ 4.13 µM).

Turning to `C[C@H]1COc2c(N3CCN(C)CC3)c(F)cc3c(=O)c(C(=O)O)cn1c23` [LEVOFLOXACIN ANHYDROUS], the MIC90 in series [7] (setting [8]) was determined as 0.125 µg/mL (≈ 0.346 µM). The same measure, in the same setting: in the case of `CC1COc2c(N3CCN(C)CC3)c(F)cc3c(=O)c(C(=O)O)cn1c23` (stereo not drawn) [OFLOXACIN] it was 0.5 µg/mL (≈ 1.38 µM). With `CO[C@H]1/C=C/O[C@@]2(C)Oc3c(C)c(O)c4c(O)c(c(/C=N/N5CCN(C)CC5)c(O)c4c3C2=O)NC(=O)/C(C)=C\C=C\[C@H](C)[C@H](O)[C@@H](C)[C@@H](O)[C@@H](C)[C@H](OC(C)=O)[C@@H]1C` [RIFAMPIN], the MIC90 in series [7] (setting [8]) is 0.063 µg/mL (≈ 0.0766 µM).

As for `C[C@]12CC[C@H]3[C@@H](CCC4=CC(=O)CC[C@@]43C)[C@@H]1CC[C@@H]2O` [TESTOSTERONE], the Stability result in series [3] is recorded as “Stable”. Further, the remaining at 1 h in series [6] was 3.9%.

Source of the values: ChEMBL document CHEMBL5321226, “Structure-directed identification of pyridine-2-methylamine derivatives as MmpL3 inhibitors for use as antitubercular agents” (Eur J Med Chem, 2023).
